Source: PubChem
Only some compounds are listed: those with a hit (about 4.6% of all), similar ones and a draw of the others.
PfM18AAP inh-1: blocks P. falciparum M18 aspartyl aminopeptidase. recombinant PfM18AAP, H-Glu-NHMec fluorogenic cleavage. inhibition, % at 7.35 µM. 290,000 compounds, 1.2% hits;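 active = inhibition above the campaign mean inhibition over all tested compounds plus 3 SD, cut at about 28% in these data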;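 note: 0% = plate median of test compound wells and 100% = 2 mM ZnCl2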
Rtt109 HAT inh: blocks Candida albicans Rtt109/Vps75 acetyltransferase activity. purified Rtt109/Vps75, ThioGlo CoA-SH fluorescence, 4 h. inhibition, % at 34.9 µM. 330,000 compounds, 0.16% hits;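 active = inhibition of at least 50% in every replicate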
FAS-TE inh: blocks the thioesterase domain of human fatty acid synthase. P49327. recombinant FAS-TE, OMFH fluorogenic substrate, fluorescence endpoint. inhibition, % at 15 µM. 360,000 compounds, 0.67% hits. AID 602261;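 active = compounds whose normalised, plate-corrected inhibition of enzyme fluorescence in the single-dose primary screen is 50% or more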;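 note: 0% = DMSO with enzyme and 100% = substrate without enzyme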
ALR H2O2 inh: human ALR oxidase inhibition via reduced H2O2. 290,000 compounds, 3.8% hits. P55789. purified ALR, DTT oxidation, H2O2 HRP-luminol luminescence. inhibition, % (no concentration beside the values);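 active = mean replicate inhibition above about 79%, with every replicate also reaching it, limit read from the data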
Target sequence (P55789 whole entry, looked up): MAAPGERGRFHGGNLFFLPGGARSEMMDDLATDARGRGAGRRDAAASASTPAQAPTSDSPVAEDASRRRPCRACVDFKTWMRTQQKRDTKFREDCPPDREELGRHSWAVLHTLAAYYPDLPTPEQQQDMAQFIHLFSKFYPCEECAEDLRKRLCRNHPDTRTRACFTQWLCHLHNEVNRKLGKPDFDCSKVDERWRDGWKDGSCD
UCH37 inh: blocks the human deubiquitinase UCH37. Q9Y5K5. purified proteasome/UCH37, Ub-AMC cleavage fluorescence. inhibition, % (no concentration beside the values). 330,000 compounds, 0.33% hits. AID 588478;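 active = mean inhibition over replicate wells above about 20%, limit read from the data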;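 note: 0% = compound-free wells with enzyme and 100% = wells lacking proteasome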
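Material: human UCH37 enzyme supplied as purified proteasome complex / Amount: 0.15 nM proteasome as dispensed / Buffer or medium: pH 7.4 Tris-HCl (50 mM) with ovalbumin, ATP-MgCl2, DTT / Times: preincubation 30 min, reaction 25 min, room temperature / Technique: AMC fluorescence from Ub-AMC cleavage, excitation 355 nm, emission 460 nm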
HDAC3 inhib: human HDAC3 inhibition; recombinant HDAC3, fluorogenic peptide/trypsin coupled, fluorescence; AID 2718; 320,000 compounds, 0.15% hits; inhibition, % at 8.3 µM; in the data active = inhibition above about 26%, passing the limit was not always enough
Target sequence (O15379 whole entry, looked up): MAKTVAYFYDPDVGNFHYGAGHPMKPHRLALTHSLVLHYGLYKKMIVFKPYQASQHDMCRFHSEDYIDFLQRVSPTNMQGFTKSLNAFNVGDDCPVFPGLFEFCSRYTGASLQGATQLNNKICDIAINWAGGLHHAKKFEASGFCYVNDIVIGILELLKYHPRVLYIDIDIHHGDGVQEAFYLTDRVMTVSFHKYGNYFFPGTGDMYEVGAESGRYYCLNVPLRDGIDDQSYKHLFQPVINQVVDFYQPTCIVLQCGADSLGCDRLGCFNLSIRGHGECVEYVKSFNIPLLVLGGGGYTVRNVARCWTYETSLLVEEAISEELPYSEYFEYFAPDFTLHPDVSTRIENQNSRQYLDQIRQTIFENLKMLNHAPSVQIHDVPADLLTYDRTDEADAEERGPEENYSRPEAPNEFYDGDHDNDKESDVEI
PfM18AAP inh-2: PfM18AAP inhibition, confirmation; shares compounds with PfM18AAP inh-1; recombinant PfM18AAP, H-Glu-NHMec fluorogenic cleavage; inhibition, % at 7.35 µM; 2,400 compounds, 28% hits;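 active = mean inhibition over replicate wells above the hit cutoff set for the earlier primary screen, cut at about 29% in these data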;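 note: 0% = median of test compound wells and 100% = 2 mM ZnCl2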
CTSL1 confirm: Cathepsin L (human) inhibition, confirmation | shares compounds with PfM18AAP inh-1 | purified cathepsin L1, Z-Leu-Arg-MCA fluorescence | inhibition, % at 5.96 µM | 2,400 tested, under 10 active;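 active = average inhibition across replicates above the hit cutoff set in the earlier primary screen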;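 note: 0% = median of test compound wells and 100% = Z-Phe-Ala-diazomethylketone 1 µM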
Starred values were filed as active, the others as inactive.

How did CC(CCc1ccc2c(c1)OCO2)=NNC(=O)c1ccccc1 do in these assays?
UCH37 inh: 5

How did Cc1ccc(C=NNC(=O)CN2CCN(Cc3ccccc3)CC2)o1 do in these assays?
UCH37 inh: 4

How did CCC(=O)Nc1ccc(C(C)=NNC(=O)c2ccc(OC)cc2)cc1 do in these assays?
UCH37 inh: -1

How did Nn1c(Cc2cccc3ccccc23)n[nH]c1=S do in these assays?
PfM18AAP inh-1: 32*; Rtt109 HAT inh: -6; FAS-TE inh: -6; ALR H2O2 inh: 64; UCH37 inh: 1; HDAC3 inhib: 1; PfM18AAP inh-2: -5; CTSL1 confirm: 2

What do the screens show for `N#CCC(=O)NNC(=S)Nc1ccccc1C(F)(F)F`?
PfM18AAP inh-1: 46*; Rtt109 HAT inh: 12; FAS-TE inh: -7; ALR H2O2 inh: 23; UCH37 inh: 2; HDAC3 inhib: 0; PfM18AAP inh-2: -37; CTSL1 confirm: 1

Results for O=C(O)c1ccc(N/N=C2/CCCc3ccccc32)cc1 ?
PfM18AAP inh-1: 34*; Rtt109 HAT inh: 3; FAS-TE inh: -4; ALR H2O2 inh: 98*; HDAC3 inhib: 2; PfM18AAP inh-2: -7; CTSL1 confirm: 8

How did CC1=C([N+](=O)[O-])C(c2ccc(O)c(O)c2)NC(=O)N1 (stereo unspecified) do in these assays?
PfM18AAP inh-1: 84*; Rtt109 HAT inh: 0; FAS-TE inh: -3; ALR H2O2 inh: 99*; UCH37 inh: 7; PfM18AAP inh-2: 81*; CTSL1 confirm: -4

How did COc1ccc(-c2nc(CS(=O)(=O)CC(=O)NCCCc3ccccc3)c(C)o2)cc1 do in these assays?
PfM18AAP inh-1: -11; Rtt109 HAT inh: -6; FAS-TE inh: 4; ALR H2O2 inh: inconclusive; UCH37 inh: 0; HDAC3 inhib: 2

Results for C=CCNC(=S)Nc1ccc(C(N)=O)cc1 ?
PfM18AAP inh-1: -2; FAS-TE inh: -2; ALR H2O2 inh: -10; UCH37 inh: 3; HDAC3 inhib: inconclusive

Results for Cc1nc2ccccc2c(=O)n1/N=C/c1ccc(O)c(O)c1O ?
PfM18AAP inh-1: 47*; Rtt109 HAT inh: 0; FAS-TE inh: 1; ALR H2O2 inh: 98*; HDAC3 inhib: 2; PfM18AAP inh-2: 6; CTSL1 confirm: 5

How did Cc1ccnc(NC(=S)N2CCN(c3cccc(C(F)(F)F)c3)CC2)c1 do in these assays?
PfM18AAP inh-1: 39*; Rtt109 HAT inh: -2; FAS-TE inh: 16; ALR H2O2 inh: 26; HDAC3 inhib: 5; PfM18AAP inh-2: -20; CTSL1 confirm: 7

Results for Cc1cc(C)cc(NC(=O)NNC(=O)c2cc3occc3[nH]2)c1 ?
PfM18AAP inh-1: 56*; Rtt109 HAT inh: 12; FAS-TE inh: -1; ALR H2O2 inh: 2; UCH37 inh: 3; HDAC3 inhib: -5; PfM18AAP inh-2: 22; CTSL1 confirm: -4

Results for Cc1cc(C)nc(SCCC(=O)N(C)C)n1 ?
PfM18AAP inh-1: 39*; Rtt109 HAT inh: -3; FAS-TE inh: -6; UCH37 inh: 2; HDAC3 inhib: 5; PfM18AAP inh-2: -4; CTSL1 confirm: -1

How did CN(C)S(=O)(=O)n1cc(/C=C(\NC(=O)c2ccccc2)C(=O)N2CCCCC2)c2ccccc21 do in these assays?
FAS-TE inh: 45

Results for O=c1oc2ccccc2cc1-c1nnc(NCc2ccco2)s1 ?
PfM18AAP inh-1: 38*; Rtt109 HAT inh: -28; FAS-TE inh: -7; ALR H2O2 inh: 9; UCH37 inh: -44; HDAC3 inhib: -10; PfM18AAP inh-2: -38; CTSL1 confirm: 4

What do the screens show for `Cc1ccc(C)c(NC2=C(Cl)C(=O)OC2OC(=O)c2ccco2)c1` (stereo unspecified)?
PfM18AAP inh-1: 0; Rtt109 HAT inh: 1; FAS-TE inh: 46; ALR H2O2 inh: 27; UCH37 inh: 5; HDAC3 inhib: 2

Results for COc1cc(C=NO)ccc1OCc1ccc(C(=O)O)cc1 ?
UCH37 inh: 5

What do the screens show for `S=c1nc(C2COc3ccccc3O2)[nH][nH]1` (stereo unspecified)?
PfM18AAP inh-1: 35*; Rtt109 HAT inh: 0; FAS-TE inh: -13; ALR H2O2 inh: -4; UCH37 inh: 2; HDAC3 inhib: 8; PfM18AAP inh-2: 26; CTSL1 confirm: 2

What do the screens show for `CCC(=O)Nc1ccc(C(=O)NN=Cc2cc(Br)c(OC)cc2OC)cc1`?
UCH37 inh: 0

What do the screens show for `COc1ccc(/C=N/Nc2nc3ccccc3o2)cc1O`?
PfM18AAP inh-1: 50*; Rtt109 HAT inh: -2; FAS-TE inh: -3; ALR H2O2 inh: 99*; HDAC3 inhib: 8; PfM18AAP inh-2: -33; CTSL1 confirm: 5

What do the screens show for `Nn1c(SCC(=O)Nc2cc(C(F)(F)F)ccc2Cl)nncc1=O`?
PfM18AAP inh-1: 4; Rtt109 HAT inh: -6; FAS-TE inh: -22; ALR H2O2 inh: 16; UCH37 inh: 6; HDAC3 inhib: 4

What do the screens show for `CC(C)(C)c1cc(C(=O)NN=Cc2ccc([N+](=O)[O-])s2)n[nH]1`?
UCH37 inh: 2

What do the screens show for `CCOc1cc(C=NNc2nc(Nc3ccccc3)nc(N3CCOCC3)n2)ccc1OC(=O)c1ccco1`?
UCH37 inh: 3

What do the screens show for `Cc1ccc2nc(-c3ccccc3O)c(Nc3ccc4c(c3)OCCO4)n2c1`?
PfM18AAP inh-1: -1; Rtt109 HAT inh: -2; FAS-TE inh: 35; ALR H2O2 inh: 7; UCH37 inh: -56; HDAC3 inhib: 3

How did Oc1ccc(NCc2ccc(OCc3ccccc3)cc2)cc1 do in these assays?
PfM18AAP inh-1: 46*; FAS-TE inh: 8; ALR H2O2 inh: 49; UCH37 inh: -2; HDAC3 inhib: 5; PfM18AAP inh-2: -29; CTSL1 confirm: -2

How did CCC(CC)c1nnc(NC(=O)c2ccc3c(c2)OCO3)s1 do in these assays?
PfM18AAP inh-1: 36*; Rtt109 HAT inh: 12; FAS-TE inh: -1; ALR H2O2 inh: 25; UCH37 inh: 4; HDAC3 inhib: 4; PfM18AAP inh-2: -27; CTSL1 confirm: 1
